Some results are limits rather than exact numbers.

Data set [1] has as its system CaM. Put plainly: CaM binding to DHs by isothermal titration calorimetry. Conditions: for Heat enthalpy change relative to DH665-719: fold of DH665-719 enthalpy. In general terms: In ITC the heat of successive injections is recorded.
The nature of data set [2]: Size-exclusion chromatography, oligomeric states. The data set is classed as physicochemical. The essentials:
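HPLC gel filtration of amylose-purified MBP-fused NOX5 dehydrogenase domain, run against CaM and BSA references. Column equilibrated in Tris pH 7.5 (50 mM per figure legends, 20 mM per methods) with 0.2 M NaCl (0.2–0.5 M range), plus 2 mM Ca²⁺ or 1 mM EDTA. Runs at 1.0 mL/min with 280 nm detection. 2 M urea added to partially dissociate oligomers. Species assigned by elution time.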
In general terms: Size exclusion chromatography separates by hydrodynamic size, large species first.

The subject of data set [3] is CaM. Briefly: CaM interaction by size-exclusion chromatography. It counts as binding. The essentials: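 HPLC size-exclusion used a Shodex KW802.5 column at 1.0 mL/min with 280 nm detection. Buffer was Tris, pH 7.5, with 0.2 M NaCl (range 0.2–0.5 M) plus 2 mM Ca²⁺ or 1 mM EDTA. Samples were filtered through 0.45 μm. MBP-DH constructs, alone or mixed with CaM or Dansyl-CaM, were compared with BSA. Collected fractions were assayed for Dansyl fluorescence.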

A short description of another data set: Dynamic light scattering. The data set is classed as physicochemical. In outline: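 DLS was run on a DynaPro NanoStar. Samples at 1 mg/mL in 50 mM Tris, pH 7.5, were filtered through 0.45 then 0.1 μm and equilibrated 2 min at 25 °C. Acquisition was 5 s, with minimum peak intensity 1% and correlation cut-offs of 0.5 and 100,000 μs. Ten autocorrelation functions were averaged and fitted to decaying exponentials for the diffusion coefficient. Rh was calculated assuming spheres.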

The nature of data set [4]: Solubility of DH proteins in bacterial expression. Conditions: E. coli expression. It counts as physicochemical.
Where [5] appears, read: 1 mg/mL, 50 mM Tris, pH 7.5, 25 °C.

B1: DH605-719: MBP-fused truncated Nox5 dehydrogenase domain residues 605–719, contains REFBD and CMBD sequences (protein)
chain: SLLTKLEMDQAEEAQYGRFLELHMYMTSALGKNDMKAIGLQMALDLLANKEKKDSITGLQTRTQPGRPDWSKVFQKVAAEKKGKVQVFFCGSPALAKVLKGHCEKFGFRFFQENF
modifications: left off: MBP, N-terminal, kept
As to B1, the “Stoichiometry nCaM/DH, ITC at high DH concentration” value with CaM [1] (CaM into 20–50 μM DH, Ca^2+, low value attributed to DH degradation) is listed as “lower than 1”. Further, the “Heat enthalpy change relative to DH665-719” value in the data set with CaM [1] is listed as “approximately double”.

B2: DH584-719: MBP-fused truncated Nox5 dehydrogenase domain residues 584–719 (56 kDa) (protein)
chain: KLHKVDFIWINRDQRSFEWFVSLLTKLEMDQAEEAQYGRFLELHMYMTSALGKNDMKAIGLQMALDLLANKEKKDSITGLQTRTQPGRPDWSKVFQKVAAEKKGKVQVFFCGSPALAKVLKGHCEKFGFRFFQENF
modifications: left off: MBP, N-terminal, kept
Take B2: the “Heat enthalpy change relative to DH665-719” value in the data set on CaM [1] is recorded as “approximately double”. In data set [2] (50 mM Tris, pH 7.5, 0.2 M NaCl), the “SEC elution time, major peak” value is recorded as 6.7 min and the “SEC elution time, very minor peak (monomer)” value is around 9.5 min. Moreover, the “SEC elution time, monomer, 2 M urea” value in data set [2] (2 M urea, 50 mM Tris, pH 7.5, 0.2 M NaCl, Species 1) was 9.52 min. Further, the “SEC elution time, dimer, 2 M urea” value in data set [2] (2 M urea, 50 mM Tris, pH 7.5, 0.2 M NaCl, Species 2) is recorded as 8.02 min. Also, in data set [2] (2 M urea, 50 mM Tris, pH 7.5, 0.2 M NaCl, Species 3 (∼168 kDa)), the “SEC elution time, trimer, 2 M urea” value is reported as 7.25 min. Also, in data set [2] (2 M urea, 50 mM Tris, pH 7.5, 0.2 M NaCl, Species 4 (∼224 kDa)), the “SEC elution time, tetramer, 2 M urea” value came to 6.71 min. In addition, in data set [2] (>0.25 M NaCl), the “Dominant oligomer, high ionic strength” value is “favors trimer formation”. The “Effect of DTT and Ca^2+ on HPLC profile” value in data set [2] (reducing agent DTT and Ca^2+ ions) is given as “did not affect its HPLC profile”. Moreover, the “Effect of CaM on DH oligomer” value with CaM [3] (CaM binding, Ca^2+) was “the dimer disappeared”. In the data set “Dynamic light scattering” (setting [5]), the “Decay of autocorrelation function” value is recorded as above 100 μs, the “Hydrodynamic radius (Rh)” value was determined as 8.3 nm and the “Poly-distribution (%pd)” value was found to be 42.5%. In addition, the “Estimated average molecular weight (DLS)” value in “Dynamic light scattering” (Raleigh sphere assumption, qualitative) is on record as around 450 kDa.

B3: DH528-719: MBP-fused truncated Nox5 dehydrogenase domain residues 528–719 (∼62 kDa) (protein)
chain: PTRRIFASEHAVLIGAGIGITPFASILQSIMYRHQKRKHTCPSCQHSWIEGVQDNMKLHKVDFIWINRDQRSFEWFVSLLTKLEMDQAEEAQYGRFLELHMYMTSALGKNDMKAIGLQMALDLLANKEKKDSITGLQTRTQPGRPDWSKVFQKVAAEKKGKVQVFFCGSPALAKVLKGHCEKFGFRFFQENF
modifications: left off: MBP, N-terminal, kept
With B3, the “Stoichiometry, ITC CaM/DH” value in the data set on CaM [1] (CaM (titrant) into DH (near 2 μM), 50 mM Tris, pH 7.5, 2 mM Ca^2+, 25 °C, MBP-fused DH) is listed as 1.18 ± 0.05. Moreover, the “Heat enthalpy change relative to DH665-719” value with CaM [1] is reported as “approximately double”. Also, in the data set with CaM [3] (equal amounts of D-CaM and DH528-719, Ca^2+), the “Share of D-CaM in DH fractions” value is on record as “approximately half”. Besides, in data set [4], the Solubility entry is “most soluble”.

These data come from paper PMC8777244 (Biochemistry and Biophysics Reports, 2022).
